Source: PubChem BioAssay AID493046 (Johns Hopkins Ion Channel Center, 2011)
The source made the active and inactive calls.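 Rule for the calls: active = KCNQ5 potassium channel activity raised or lowered at any tested dose, with a dose response curve obtained; inactive = no effect at any dose, or no curve obtained.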

target: Potassium voltage-gated channel subfamily KQT member 5 (Homo sapiens) (UniProt Q9NR82); assay: KCNQ5 activity selectivity test – cell-based, thallium flux, selectivity assay for KCNQ2 activator project, dose response (AID 493046); conditions: CHO-K1 transfected KCNQ5, FluxOR thallium flux fluorescence; series mostly up to 30 µM; potentiation: at the top concentration
In short: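 assay system = CHO-K1 cells transiently transfected with human KCNQ5 channel | timing = transfection 24 h before, dye 90 min, compound 20 min, room temperature | detection = kinetic fluorescence of thallium flux with FluxOR dye | benchmarks = vehicle controls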

Sequence of Potassium voltage-gated channel subfamily KQT member 5 (Homo sapiens) (Q9NR82 whole entry, looked up): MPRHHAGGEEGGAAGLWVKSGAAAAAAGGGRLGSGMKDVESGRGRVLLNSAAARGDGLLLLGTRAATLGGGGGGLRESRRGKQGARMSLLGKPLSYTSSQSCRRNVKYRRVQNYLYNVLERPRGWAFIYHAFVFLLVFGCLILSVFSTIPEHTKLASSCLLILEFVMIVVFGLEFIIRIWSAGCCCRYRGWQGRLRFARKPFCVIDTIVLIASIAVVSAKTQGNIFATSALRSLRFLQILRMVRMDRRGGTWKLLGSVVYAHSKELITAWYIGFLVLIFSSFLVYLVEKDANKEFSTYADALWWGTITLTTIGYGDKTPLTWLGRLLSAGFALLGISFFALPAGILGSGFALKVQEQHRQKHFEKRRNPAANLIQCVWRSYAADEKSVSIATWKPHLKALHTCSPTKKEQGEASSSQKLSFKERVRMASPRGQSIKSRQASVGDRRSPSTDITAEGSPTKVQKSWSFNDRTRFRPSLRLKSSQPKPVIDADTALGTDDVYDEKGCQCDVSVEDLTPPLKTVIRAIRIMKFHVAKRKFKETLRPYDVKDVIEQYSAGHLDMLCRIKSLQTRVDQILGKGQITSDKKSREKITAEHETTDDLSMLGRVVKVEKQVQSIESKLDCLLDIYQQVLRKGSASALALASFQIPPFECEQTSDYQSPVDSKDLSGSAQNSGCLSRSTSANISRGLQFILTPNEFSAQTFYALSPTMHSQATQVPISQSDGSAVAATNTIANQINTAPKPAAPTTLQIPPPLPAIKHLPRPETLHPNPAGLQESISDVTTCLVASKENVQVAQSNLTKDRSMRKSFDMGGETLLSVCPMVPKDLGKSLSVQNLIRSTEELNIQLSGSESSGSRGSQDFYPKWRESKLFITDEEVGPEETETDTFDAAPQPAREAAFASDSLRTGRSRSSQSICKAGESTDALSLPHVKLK

SMILES	potentiation
Cc1ccc(C)c(NC(=O)C2CC3CCC2C3)c1 (stereo not given)	2.92 (inactive)
CCCCC(=O)Nc1c(C)cc(C)cc1Cl	-9.95 (inactive)
Cc1cc(C)c(NC(=O)CC(C)(C)C)c(Cl)c1	-7.36 (inactive)
Cc1cccc(C)c1NC(=O)C1CC2CCC1C2 (stereo not given)	-7.45 (inactive)
Cc1cc(C)c(NC(=O)C2CC3CCC2C3)c(C)c1 (stereo not given)	-12.5 (inactive)
